PMC12034913 (Journal of Clinical Pharmacology, 2024)

Legend:
[1] = Open-label drug–drug interaction study: dasatinib plasma pharmacokinetics; assay type: in vivo, human
How it was run: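 Healthy fasted volunteers (N = 18). Test compound given as a 100 mg IR tablet orally with ~240 mL water on day 1 alone and on day 6 after 40 mg delayed-release PPI QD on evenings of days 2–5. Fasted ≥10 h before and 4 h after dose. K2EDTA plasma was analysed by LC-MS/MS (LLOQ 0.75 ng/mL). PK was non-compartmental, with day 6/day 1 geometric mean ratios and 90% CI from ANOVA on ln-values.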

[2] = cited from earlier work
[3] = proposed threshold; cited from earlier work
[4] = omeprazole 40 mg at steady state, 10 h before crystalline dasatinib 100 mg

extrapolated area in the plasma concentration–time profile (mean ± SD) ([1]; crystalline dasatinib formulation administered alone): 2.7% | reduction in dasatinib plasma exposure ([1]; dosing interval of 10 h between PPI and crystalline dasatinib): ~90% | AUC(0-t) ([1]; human, plasma, oral, 100 mg): 735 ng·h/mL | Cmax ([1]; human, plasma, oral, 100 mg): 195 ng/mL | AUC(0-t) ([1]; human, plasma, po, 100 mg): 798 ± 274 ng·h/mL | Cmax ([1]; human, plasma, po, 100 mg): 225 ± 105 ng/mL | half-life ([1]; human, plasma, po, 100 mg): 5.7 ± 1.5 h | mean reduction of Cmax by omeprazole comedication [1, 4]: 96% | reduction of AUC0-24 by omeprazole comedication [1, 4]: 89% | reduction of GI absorption and bioavailability ([1]; omeprazole at steady state dosed in the evening 10 h prior to crystalline dasatinib): about 90% | Cmax ratio Test/Control (geometric means) ([1]; test = with omeprazole, control = crystalline dasatinib alone, 90% CI 2.73-4.96): 3.7% | AUC0-24 ratio Test/Control (geometric means) ([1]; test = with omeprazole, control = crystalline dasatinib alone, 90% CI 9.13-14.59): 11.5%
SMILES: Cc1nc(Nc2ncc(C(=O)Nc3c(C)cccc3Cl)s2)cc(N2CCN(CCO)CC2)n1 [Crystalline Dasatinib, dasatinib]
effect on dasatinib plasma exposure ([2]; antacid administered 2 h prior to crystalline dasatinib): unaffected | reduction in absorption and bioavailability of dasatinib with PPIs ([2]; experimental setting controlled for gastric pH above 4): ≤ 80% | Cmax threshold for achieving MMR [3]: 69.2 ng/mL
